ChEMBL document CHEMBL4382210, “Identification of novel benzothiopyranone compounds against Mycobacterium tuberculosis through scaffold morphing from benzothiazinones” (Eur J Med Chem, 2018)
Values after ≈ are worked out from the molar mass of the structure shown.

Columns and labels:
[1] = tested on: Mycobacterium tuberculosis; assay: Antimicrobial activity against multi drug-resistant Mycobacterium tuberculosis 14231 after 7 days by MABA; type: functional; settings: Mycobacterium tuberculosis, 14231, 168 h
How it was run: (§1)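 Strain H37Rv or clinical isolates grown to late log phase in 7H9-ADC-TG, washed, resuspended in PBS, filtered (8 µm) and frozen. On day 7 Tween 80 and alamar blue added, read 16–24 h later (ex 530/em 590). MIC = lowest concentration giving ≥90% fluorescence reduction versus bacterium-only controls.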

[2] = tested on: Mycobacterium tuberculosis; assay: Antimicrobial activity against multi drug-resistant Mycobacterium tuberculosis 12611 after 7 days by MABA; type: functional; settings: Mycobacterium tuberculosis, 12611, 168 h; how it was run: as §1

| Compound | MIC90 [1] | MIC90 [2] |
| --- | --- | --- |
| O=c1cc(N2CCN(CC3CCCCC3)CC2)sc2c([N+](=O)[O-])cc(C(F)(F)F)cc12 | < 0.002 µg/mL | < 0.002 µg/mL |
| O=c1cc(N2CCN(Cc3ccccc3)CC2)sc2c([N+](=O)[O-])cc(C(F)(F)F)cc12 | 0.023 µg/mL (≈ 0.0512 µM) | 0.011 µg/mL (≈ 0.0245 µM) |
| NNC(=O)c1ccncc1 [ISONIAZID] | > 40 µg/mL | 19.5 µg/mL (≈ 142 µM) |
| CO[C@H]1/C=C/O[C@@]2(C)Oc3c(C)c(O)c4c(O)c(c(/C=N/N5CCN(C)CC5)c(O)c4c3C2=O)NC(=O)/C(C)=C\C=C\[C@H](C)[C@H](O)[C@@H](C)[C@@H](O)[C@@H](C)[C@H](OC(C)=O)[C@@H]1C [RIFAMPIN] | > 40 µg/mL | > 40 µg/mL |
| O=c1nc(N2CCN(CC3CCCCC3)CC2)sc2c([N+](=O)[O-])cc(C(F)(F)F)cc12 [MACOZINONE] | < 0.002 µg/mL | < 0.002 µg/mL |
